Calls of active or inactive are those of the source. The rule behind the calls is not given here.
Experiments:
Cathepsin B [1] = biological target: T1, Cathepsin B (Homo sapiens, UniProt P07858); conditions: dose 6.25 nM, time 15.0 min
Cathepsin B [2] = biological target: T1, Cathepsin B; assay: Inhibition of cathepsin B (unknown origin) using Cbz-Phe-Arg-AMC as substrate preincubated for 5 mins followed by substrate addition and measured after 10 mins by fluorometric assay
How it was run: (§1)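 Cathepsin B solution (0.2 ng/µL) or cathepsin L solution (0.02 ng/µL) preincubated with compound at 40 °C for 5 min. Equal volume of pre-warmed Cbz-Phe-Arg-AMC solution added (40 µM for B, 80 µM for L). AMC fluorescence (ex 380/em 460 nm) read continuously for 10 min. Triplicates, two independent experiments, mean ± SEM.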

Procathepsin L [3] = biological target: T2, Procathepsin L (Homo sapiens, UniProt P07711); conditions: dose 6.25 nM, time 15.0 min
Target sequence in this assay (P07711 114-333 limits assumed): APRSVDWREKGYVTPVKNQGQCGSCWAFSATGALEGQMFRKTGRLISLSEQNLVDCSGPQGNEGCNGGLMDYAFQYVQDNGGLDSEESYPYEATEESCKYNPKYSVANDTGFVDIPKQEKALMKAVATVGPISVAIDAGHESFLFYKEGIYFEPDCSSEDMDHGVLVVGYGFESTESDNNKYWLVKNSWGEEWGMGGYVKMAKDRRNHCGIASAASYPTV

Procathepsin L [4] = biological target: T2, Procathepsin L; assay: Inhibition of cathepsin L (unknown origin) using Cbz-Phe-Arg-AMC as substrate preincubated for 5 mins followed by substrate addition and measured after 10 mins by fluorometric assay
How it was run: as §1
Target sequence in this assay (P07711 whole entry): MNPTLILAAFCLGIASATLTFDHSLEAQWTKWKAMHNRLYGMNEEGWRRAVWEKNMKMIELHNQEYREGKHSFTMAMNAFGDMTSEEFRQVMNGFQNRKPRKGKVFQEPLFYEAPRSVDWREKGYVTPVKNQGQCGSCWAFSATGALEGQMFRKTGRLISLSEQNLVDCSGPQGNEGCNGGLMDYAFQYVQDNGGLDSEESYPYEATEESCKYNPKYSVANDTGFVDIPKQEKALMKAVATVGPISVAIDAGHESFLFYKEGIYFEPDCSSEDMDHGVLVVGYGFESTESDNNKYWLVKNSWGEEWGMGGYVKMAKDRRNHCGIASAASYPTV

`CC(C)C[C@H](NC(=O)[C@H]1O[C@@H]1C(=O)O)C(=O)NCCCCN=C(N)N` [E-64] was tested, and the inhibition (Cathepsin B [1]) was “Active”, the IC50 (Cathepsin B [2]) was 4.6 nM and the inhibition (Procathepsin L [3]) was “Active”. It also gave an IC50 (Procathepsin L [4]) of 2.3 nM.
